Active and inactive are the calls of the source. The rule behind the calls is not given here.
What was measured:
[1] = target: T1, Cannabinoid receptor 2 (Homo sapiens, UniProt P34972); experiment: Displacement of [3H]CP55940 from recombinant human CB2 receptor expressed in HEK293 cell membrane incubated for 90 mins by beta scintillation counter method; format: cell membranes
How it was run: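 HEK293 membranes stably expressing human CB2 (50 µg protein/well) competed with 0.2 nM [3H]-CP55,940 (final) against test compound at 10⁻¹²–10⁻⁵ M in Tris-HCl 50 mM, EGTA 2.5 mM, MgCl₂ 5 mM, 0.1% fatty-acid-free BSA, pH 7.4; 90 min at 30 °C. Nonspecific binding defined with 10 µM GW405833.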

[2] = Metal chelating activity assessed as Fe2+-compound complex formation incubated for 15 mins by Ferrozine based assay
How it was run: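 FeSO₄ (25 µM) in water incubated with or without test compound (100 µM, DMSO) for 15 min at room temperature, 300 µL final. Ferrozine then added (1 mM final), shaken 15 min at room temperature. Absorbance of the ferrozine–Fe(II) magenta complex read at 562 nm; chelation seen as reduced complex formation.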

[3] = target: T2, Fatty-acid amide hydrolase 1 (Homo sapiens, UniProt O00519); experiment: Inhibition of recombinant human FAAH using AMC-AA as substrate preincubated for 10 mins followed by substrate addition measured after 2 hrs by fluorometric assay
T2 sequence (O00519 whole entry): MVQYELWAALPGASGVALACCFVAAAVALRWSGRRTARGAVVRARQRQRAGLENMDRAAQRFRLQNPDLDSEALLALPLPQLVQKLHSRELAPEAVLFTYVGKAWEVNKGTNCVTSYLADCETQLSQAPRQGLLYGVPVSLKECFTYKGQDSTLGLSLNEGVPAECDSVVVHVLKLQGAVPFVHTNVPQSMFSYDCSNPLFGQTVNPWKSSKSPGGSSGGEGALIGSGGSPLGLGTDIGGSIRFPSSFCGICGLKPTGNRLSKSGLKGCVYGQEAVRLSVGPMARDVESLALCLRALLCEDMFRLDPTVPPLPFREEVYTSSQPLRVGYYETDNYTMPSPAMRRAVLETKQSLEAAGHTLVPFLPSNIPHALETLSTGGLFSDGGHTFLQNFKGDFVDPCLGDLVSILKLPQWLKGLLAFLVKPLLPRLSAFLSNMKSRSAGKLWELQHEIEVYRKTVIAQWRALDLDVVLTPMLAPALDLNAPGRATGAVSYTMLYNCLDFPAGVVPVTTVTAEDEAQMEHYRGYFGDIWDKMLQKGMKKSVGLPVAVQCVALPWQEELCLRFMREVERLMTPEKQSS
How it was run: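 Human recombinant FAAH preincubated with inhibitor at various concentrations in Tris-HCl 125 mM, Na₂EDTA 1 mM, pH 9.0, 10 min at room temperature with shaking. AMC-AA substrate then added (1 µM final); fluorescence read every 30 s for 2 h at 37 °C (ex 340/em 450 nm). Percent inhibition from no-inhibitor controls and no-enzyme blanks; IC50 from at least three independent runs in triplicate.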

[4] = target: T1, Cannabinoid receptor 2; experiment: Agonist activity at human CB2 receptor overexpressed in CHO-K1 cells assessed as cAMP level incubated for 30 mins by luminescence based assay; format: functional, cell-based
How it was run: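 CHO-K1 cells overexpressing human CB2R were plated at 30 000 cells/well and held overnight at 37 °C, 5% CO2. Test samples were added as dose–response solutions with NKH-477 to stimulate adenylate cyclase, then incubated 30 min at 37 °C. cAMP was detected by luminescence after cell lysis. Values were normalized to NKH-477 alone as 100% response. Three independent experiments were run in triplicate.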

[5] = target: Cannabinoid receptor 1 (Homo sapiens, UniProt P21554); experiment: […] human CB1 receptor in CHO cells incubated for 15 mins by plate reader analysis relative to control; format: cell-based
How it was run: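 CHO-CB1 C3 cells (human CB1) were seeded at 8000 cells/well in medium with dialyzed FBS and preincubated 15 min at 37 °C. Compounds or the CP55940 control were added for 15 min at 37 °C, then forskolin 10 µM for 5 min. cAMP was read by HTRF after 1 h at room temperature (λex 320 nm, λem 620-665 nm).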

[6] = target: Cannabinoid receptor 2 (Mus musculus) (UniProt P47936); experiment: Agonist activity at mouse CB2 receptor transfected in CHO-K1 cells assessed as beta2-arrestin recruitment incubated for 90 mins by luminescence based assay relative to control; format: functional, cell-based; details: filed as agonist
How it was run: (§1)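 PathHunter eXpress kit using mouse CB2 receptor in CHO-K1 cells. Cells were seeded 48 h before the assay in kit medium. Compounds in cell plating reagent were incubated 90 min at 37 °C, 5% CO2. Working detection solution was then added for 60 min at room temperature to read β-arrestin recruitment.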

[7] = target: Cannabinoid receptor 2 (Mus musculus, UniProt P47936); experiment: Agonist activity at mouse CB2 receptor transfected in CHO-K1 cells assessed as beta2-arrestin recruitment incubated for 90 mins by luminescence based assay; format: functional, cell-based; how it was run: as §1
[8] = system: THP-1; experiment: Antiinflammatory activity in human THP-1 macrophages assessed as decrease in IL-6 level incubated for 24 hrs by ELISA based qRT-PCR analysis; format: functional, cell-based
How it was run: (§2)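 THP-1 cells were seeded at 1 x 10⁵ cells/ml for 48 h. For macrophages, cells were differentiated with 0.01 µM PMA for 48 h; monocytes received no PMA. Cells were then given 24 h with or without 10 µg/ml LPS, plus ligands alone or with the CB2R inverse agonist JTE907 (10 µM). Cytokines were measured in 5 µL supernatant (from 1 x 10⁴ cells) by ProQuantum immunoassay, read as pg/ml from kit titration curves; n=3.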

[9] = system: THP-1; experiment: Antiinflammatory activity in human THP-1 macrophages assessed as increase in IL-10 level incubated for 24 hrs by ELISA based qRT-PCR analysis; format: functional, cell-based; how it was run: as §2
[10] = system: THP-1; experiment: Antiinflammatory activity in LPS-activated human THP-1 monocytes assessed as decrease in IL-6 level incubated for 24 hrs by ELISA based qRT-PCR analysis; format: functional, cell-based; how it was run: as §2

T1 sequence (P34972 whole entry): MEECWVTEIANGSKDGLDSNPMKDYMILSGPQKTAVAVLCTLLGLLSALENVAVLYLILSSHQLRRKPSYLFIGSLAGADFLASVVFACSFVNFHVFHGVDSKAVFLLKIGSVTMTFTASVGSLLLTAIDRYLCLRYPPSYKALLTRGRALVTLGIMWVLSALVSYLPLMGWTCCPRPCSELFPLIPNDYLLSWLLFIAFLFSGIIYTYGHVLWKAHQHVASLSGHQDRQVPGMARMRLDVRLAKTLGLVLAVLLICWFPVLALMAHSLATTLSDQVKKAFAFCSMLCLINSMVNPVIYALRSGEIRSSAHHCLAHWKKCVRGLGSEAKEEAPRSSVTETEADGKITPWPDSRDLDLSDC
Chain of Cannabinoid receptor 1 (P21554 whole entry): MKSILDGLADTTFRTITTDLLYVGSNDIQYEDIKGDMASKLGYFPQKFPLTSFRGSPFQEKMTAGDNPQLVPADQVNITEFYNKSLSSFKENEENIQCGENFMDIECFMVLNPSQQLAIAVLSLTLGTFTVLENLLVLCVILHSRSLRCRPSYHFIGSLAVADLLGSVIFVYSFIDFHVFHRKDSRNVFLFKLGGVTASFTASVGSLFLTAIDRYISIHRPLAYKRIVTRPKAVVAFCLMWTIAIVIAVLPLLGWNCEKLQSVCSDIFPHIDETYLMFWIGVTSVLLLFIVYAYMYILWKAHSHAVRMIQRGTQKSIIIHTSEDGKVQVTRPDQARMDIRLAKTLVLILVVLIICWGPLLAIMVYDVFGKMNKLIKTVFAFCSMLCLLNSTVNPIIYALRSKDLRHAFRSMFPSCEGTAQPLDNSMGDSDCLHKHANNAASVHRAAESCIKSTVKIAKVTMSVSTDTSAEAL
Chain of Cannabinoid receptor 2 (Mus musculus, UniProt P47936) (P47936 whole entry): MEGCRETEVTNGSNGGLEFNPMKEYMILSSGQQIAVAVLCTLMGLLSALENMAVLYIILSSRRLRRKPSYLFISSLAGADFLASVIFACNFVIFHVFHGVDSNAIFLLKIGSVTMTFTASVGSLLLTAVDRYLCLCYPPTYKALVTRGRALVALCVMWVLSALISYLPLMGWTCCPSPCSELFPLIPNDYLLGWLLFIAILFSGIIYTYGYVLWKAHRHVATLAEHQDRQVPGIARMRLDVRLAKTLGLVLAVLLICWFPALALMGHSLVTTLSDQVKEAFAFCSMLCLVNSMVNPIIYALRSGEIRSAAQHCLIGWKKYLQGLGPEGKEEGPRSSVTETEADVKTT
Chain of Cannabinoid receptor 2 (Mus musculus) (P47936 whole entry): as above

| Structure (SMILES) | Ki [1] [µM] | Activity [2] | IC50 [3] [µM] | also measured |
| --- | --- | --- | --- | --- |
| O=C(NC12CC3CC(CC(C3)C1)C2)c1cccc(OCc2ccccc2)c1 | 0.313 | Active | 24.1 | – |
| CCCC(C)(C)c1ccc2c(c1)OC(C)(C)[C@@H]1CC=C(C)C[C@@H]21 | – | – | – | EC50 [4]: 0.169 µM |
| CCCCCCC(C)(C)c1ccc([C@H]2C[C@@H](O)CC[C@@H]2CCCO)c(O)c1 | – | – | – | Emax [5]: 100%; Emax [6]: 100%; EC50 [7]: 0.0004 µM |
| COc1cccc(C(=O)NC23CC4CC(CC(C4)C2)C3)c1OC | 0.0876 | Active | > 50 | – |
| COc1ccc(C(=O)NC23CC4CC(CC(C4)C2)C3)cc1 | 2.45 | Active | > 50 | – |
| O=C(NC12CC3CC(CC(C3)C1)C2)c1ccc(OCc2ccccc2)cc1 | 3.85 | Active | 19.5 | – |
| COc1ccc(C(=O)NC23CC4CC(CC(C4)C2)C3)cc1OC | 3 | Active | > 50 | – |
| COc1cccc(C(=O)NC23CC4CC(CC(C4)C2)C3)c1O | 0.153 | Active | > 50 | – |
| O=C(NC12CC3CC(CC(C3)C1)C2)c1cccc(O)c1 | – | Active | 25.6 | – |
| O=C(NC1CCCCC1)c1cn(CCN2CCOCC2)c2cc(Cl)ccc2c1=O | – | – | – | Activity [8]: inactive; Activity [9]: inactive; Activity [10]: inactive |
| O=C(NC12CC3CC(CC(C3)C1)C2)c1ccccc1 | – | Active | 23.4 | – |
| O=C(NC12CC3CC(CC(C3)C1)C2)c1ccccc1O | – | Active | > 50 | – |
| COc1cccc(C(=O)NC23CC4CC(CC(C4)C2)C3)c1 | 0.51 | Active | 32.3 | – |
| O=C(NC12CC3CC(CC(C3)C1)C2)c1ccc(O)cc1 | 1.06 | Active | > 50 | – |
| COc1ccccc1C(=O)NC12CC3CC(CC(C3)C1)C2 | 0.387 | Active | 48.5 | – |
| COc1cc(Br)cc(C(=O)NC23CC4CC(CC(C4)C2)C3)c1OCc1ccccc1 | 3.2 | Active | 8.8 | – |
| COc1cc(Br)cc(C(=O)NC23CC4CC(CC(C4)C2)C3)c1O | – | Active | 38.4 | – |
| COc1cc(Br)cc(C(=O)NC23CC4CC(CC(C4)C2)C3)c1OC | 0.139 | Active | 44.6 | – |

Reference: ChEMBL document CHEMBL5316280, “Development of N-(1-Adamantyl)benzamides as Novel Anti-Inflammatory Multitarget Agents Acting as Dual Modulators of the Cannabinoid CB2 Receptor and Fatty Acid Amide Hydrolase” (J Med Chem, 2023)
